Measured values published in article PMC6982535 (Science (New York, N.Y.), 2019).

Tests used:
hERG = hERG (Homo sapiens, UniProt Q12809); assay: hERG channel currents in inside-out patches; format: cell-based; conditions: inside-out patches; result in words
Kir1.1 = biological target: T1, Kir1.1 (Homo sapiens, UniProt P48048); assay: BL-1249 on helix bundle-crossing gated channel Kir1.1; format: cell-based; conditions: result in words
T1 sequence (P48048 1-391): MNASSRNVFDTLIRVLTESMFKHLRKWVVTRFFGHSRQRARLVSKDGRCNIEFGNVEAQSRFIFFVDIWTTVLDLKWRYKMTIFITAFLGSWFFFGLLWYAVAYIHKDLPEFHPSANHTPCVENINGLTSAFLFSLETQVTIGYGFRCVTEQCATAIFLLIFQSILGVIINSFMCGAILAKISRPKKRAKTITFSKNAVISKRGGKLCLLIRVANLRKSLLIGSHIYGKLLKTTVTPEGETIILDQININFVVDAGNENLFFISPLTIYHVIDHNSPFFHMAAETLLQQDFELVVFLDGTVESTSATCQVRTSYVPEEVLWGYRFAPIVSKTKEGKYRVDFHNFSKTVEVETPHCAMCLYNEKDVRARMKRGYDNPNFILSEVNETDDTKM

[1] = acidic tetrazole ring; no reference given; cited from earlier work
TALK-1 = biological target: T2, TALK-1 (Homo sapiens, UniProt Q96T55); assay: Extended screening of K2P channels with BL-1249: TALK-1; format: cell-based; conditions: result in words
T2 sequence (Q96T55 1-309): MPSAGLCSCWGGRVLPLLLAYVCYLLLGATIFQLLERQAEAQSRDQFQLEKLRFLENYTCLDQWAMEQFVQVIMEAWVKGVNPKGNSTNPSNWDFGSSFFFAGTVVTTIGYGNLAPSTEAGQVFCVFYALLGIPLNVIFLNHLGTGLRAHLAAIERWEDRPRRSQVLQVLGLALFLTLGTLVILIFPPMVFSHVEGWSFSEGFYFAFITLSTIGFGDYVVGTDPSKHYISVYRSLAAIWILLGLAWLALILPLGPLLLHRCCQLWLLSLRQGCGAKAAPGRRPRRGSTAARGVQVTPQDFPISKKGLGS

TALK-2 = biological target: T3, TALK-2 (Homo sapiens, UniProt Q96T54); assay: TALK-2 currents in inside-out patches; format: cell-based; conditions: result in words
T3 sequence (Q96T54 1-332): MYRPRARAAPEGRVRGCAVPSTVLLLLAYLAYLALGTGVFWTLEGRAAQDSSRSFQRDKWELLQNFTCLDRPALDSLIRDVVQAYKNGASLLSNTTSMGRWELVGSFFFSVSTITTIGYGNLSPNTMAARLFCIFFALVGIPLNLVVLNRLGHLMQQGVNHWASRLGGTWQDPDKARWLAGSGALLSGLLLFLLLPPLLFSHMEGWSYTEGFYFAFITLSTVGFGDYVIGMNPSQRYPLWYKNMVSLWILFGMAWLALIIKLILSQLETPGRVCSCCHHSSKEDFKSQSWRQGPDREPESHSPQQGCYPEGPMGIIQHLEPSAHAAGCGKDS
Procedure, shortened: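 TALK-2 currents were recorded in inside-out patches from Xenopus oocytes. Fold activation was measured with 50 μM test compound or 1 mM 2-APB, applied at several intracellular pH values.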

Kv3.1 = biological target: T4, Kv3.1 (Homo sapiens, UniProt P48547); assay: BL-1249 on helix bundle-crossing gated channel Kv3.1; format: cell-based; conditions: result in words
T4 sequence (P48547 1-511): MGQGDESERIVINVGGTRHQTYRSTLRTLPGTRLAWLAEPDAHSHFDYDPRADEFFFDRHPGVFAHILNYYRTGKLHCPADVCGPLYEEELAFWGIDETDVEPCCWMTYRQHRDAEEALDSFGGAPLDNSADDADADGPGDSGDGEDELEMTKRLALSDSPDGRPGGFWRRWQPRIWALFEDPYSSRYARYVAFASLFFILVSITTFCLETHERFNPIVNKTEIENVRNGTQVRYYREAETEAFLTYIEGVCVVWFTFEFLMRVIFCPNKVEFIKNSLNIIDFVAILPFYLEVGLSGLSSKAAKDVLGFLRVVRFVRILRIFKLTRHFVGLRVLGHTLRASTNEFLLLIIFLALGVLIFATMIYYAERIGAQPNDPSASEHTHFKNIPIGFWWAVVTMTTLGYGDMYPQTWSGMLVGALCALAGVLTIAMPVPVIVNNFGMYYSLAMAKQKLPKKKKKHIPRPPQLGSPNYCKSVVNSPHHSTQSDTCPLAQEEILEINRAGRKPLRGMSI

THIK-2 = biological target: T5, THIK-2 (Homo sapiens, UniProt Q9HB15); assay: Extended screening of K2P channels with BL-1249: THIK-2; format: cell-based; conditions: result in words
T5 sequence (Q9HB15 1-430): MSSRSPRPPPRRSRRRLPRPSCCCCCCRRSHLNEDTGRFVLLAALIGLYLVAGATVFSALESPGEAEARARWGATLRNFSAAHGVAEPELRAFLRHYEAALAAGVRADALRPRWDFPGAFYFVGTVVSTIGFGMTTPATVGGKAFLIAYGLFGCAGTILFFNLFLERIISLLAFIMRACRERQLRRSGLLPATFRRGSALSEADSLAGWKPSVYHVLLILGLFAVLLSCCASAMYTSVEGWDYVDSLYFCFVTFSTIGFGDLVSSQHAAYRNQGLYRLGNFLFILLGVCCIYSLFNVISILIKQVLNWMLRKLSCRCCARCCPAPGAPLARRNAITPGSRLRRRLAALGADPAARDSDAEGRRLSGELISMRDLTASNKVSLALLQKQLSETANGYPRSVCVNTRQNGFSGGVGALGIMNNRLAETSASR

TREK-1 = biological target: T6, TREK-1 (Homo sapiens, UniProt O95069); assay: TREK-1 channel currents in inside-out patches; format: cell-based; conditions: inside-out patches; result in words
T6 sequence (O95069 1-426): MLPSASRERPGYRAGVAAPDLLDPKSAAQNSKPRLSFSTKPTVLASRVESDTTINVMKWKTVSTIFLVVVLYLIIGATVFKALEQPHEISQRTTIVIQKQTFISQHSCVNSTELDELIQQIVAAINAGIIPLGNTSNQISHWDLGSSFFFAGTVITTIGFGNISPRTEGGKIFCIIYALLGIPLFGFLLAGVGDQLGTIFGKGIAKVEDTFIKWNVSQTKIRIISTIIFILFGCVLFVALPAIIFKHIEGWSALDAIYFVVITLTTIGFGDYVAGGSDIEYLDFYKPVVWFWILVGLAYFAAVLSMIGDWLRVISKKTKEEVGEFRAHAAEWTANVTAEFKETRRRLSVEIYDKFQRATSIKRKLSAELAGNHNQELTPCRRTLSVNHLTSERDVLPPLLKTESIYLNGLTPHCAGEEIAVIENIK
Procedure, shortened: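 TREK-1 currents were recorded in inside-out patches from Xenopus oocytes and evoked by voltage ramps. Currents were read at +40 mV. Concentration-response curves were obtained with and without 5 μM THexA (tetrahexylammonium). THexA inhibition of basal current was quantified separately. n ≥ 8.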

Sequence of hERG (Q12809 whole entry): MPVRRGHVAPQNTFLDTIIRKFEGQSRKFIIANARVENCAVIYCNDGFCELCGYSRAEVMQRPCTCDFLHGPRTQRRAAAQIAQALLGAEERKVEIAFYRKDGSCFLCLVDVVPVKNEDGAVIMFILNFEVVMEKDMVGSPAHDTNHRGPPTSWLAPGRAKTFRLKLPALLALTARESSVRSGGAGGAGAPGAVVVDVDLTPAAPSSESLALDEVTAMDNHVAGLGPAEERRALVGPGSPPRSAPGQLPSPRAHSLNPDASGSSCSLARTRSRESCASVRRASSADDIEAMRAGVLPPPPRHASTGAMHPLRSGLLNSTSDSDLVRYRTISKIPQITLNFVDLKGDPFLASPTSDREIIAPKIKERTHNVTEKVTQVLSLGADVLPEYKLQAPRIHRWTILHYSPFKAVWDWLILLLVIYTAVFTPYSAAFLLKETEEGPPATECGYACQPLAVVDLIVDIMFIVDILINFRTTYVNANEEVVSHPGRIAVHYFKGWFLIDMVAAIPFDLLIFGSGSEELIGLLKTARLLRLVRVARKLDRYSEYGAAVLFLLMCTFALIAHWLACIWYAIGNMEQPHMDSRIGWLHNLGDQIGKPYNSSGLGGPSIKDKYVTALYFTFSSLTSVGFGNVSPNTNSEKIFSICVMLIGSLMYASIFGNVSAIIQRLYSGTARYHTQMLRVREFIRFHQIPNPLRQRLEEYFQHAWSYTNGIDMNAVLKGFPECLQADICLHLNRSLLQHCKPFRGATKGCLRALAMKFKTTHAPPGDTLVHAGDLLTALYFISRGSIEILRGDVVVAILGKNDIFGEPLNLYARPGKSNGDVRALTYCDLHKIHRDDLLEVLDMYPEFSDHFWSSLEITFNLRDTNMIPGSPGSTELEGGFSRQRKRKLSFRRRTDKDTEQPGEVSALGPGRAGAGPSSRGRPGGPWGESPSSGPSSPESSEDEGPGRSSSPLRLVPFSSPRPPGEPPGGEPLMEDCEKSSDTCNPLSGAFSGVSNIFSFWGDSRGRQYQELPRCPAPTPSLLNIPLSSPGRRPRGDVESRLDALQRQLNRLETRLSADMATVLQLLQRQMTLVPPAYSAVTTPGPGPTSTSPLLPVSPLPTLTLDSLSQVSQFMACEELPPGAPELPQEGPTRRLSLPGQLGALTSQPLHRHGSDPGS

activation of Kir1.1 (Kir1.1): not activated
activation of TALK-1 (TALK-1): potent activation
activation of TALK-2 (TALK-2; extended screening): potent activation
pH dependence of TALK-2 activation (TALK-2; lowering pHi to 5, 50 μM BL-1249 or 1 mM 2-APB): potency dropped strongly
activation of Kv3.1 (Kv3.1): not activated
activation of THIK-2 (THIK-2): potent activation
opening / activation of TREK-1 channels (TREK-1): equal efficiency in opening
Compound: c1ccc(-c2nn[nH]n2)c(Nc2cccc3c2CCCC3)c1 [BL-1249]
opening / activation of hERG channels (hERG): equal efficiency in opening
pKa [1]: around 5
